Some results are limits rather than exact numbers.

This passage reports IC50 and selectivity ratio results from ChEMBL document CHEMBL1140898, “Targeting the fatty acid biosynthesis enzyme, beta-ketoacyl-acyl carrier protein synthase III (PfKASIII), in the identification of novel antimalarial agents” (J Med Chem, 2009).

Data set [1] can be described thus: Cytotoxicity against mouse J774.G8 cells after 72 hrs by MTS assay. In kind it is cell-based. A digest of the protocol:
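Murine J774 macrophage subclone G8 grown in DMEM with 10% fetal calf serum, 2 mM L-glutamine, 50 μg/mL gentamicin, 5% CO2, 37 °C. Seeded at 1 × 10^4 cells/well and left 24 h. Compound dilutions in medium or vehicle added, then 72 h exposure. MTS tetrazolium added for 1–2 h at 37 °C, OD read at 490 nm. Vehicle control values subtracted.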
In general terms: Tetrazolium assays rely on reduction of a dye to a coloured formazan, in cell work by metabolically active cells.

The nature of data set [2]: Therapeutic index, ratio of IC50 for mice (Mus musculus) J774.G8 cells to IC50 for chloroquine-resistant Plasmodium falciparum W2. The conditions noted are these: J774.G8 cells versus Plasmodium falciparum W2.
Data set [3] relates to Plasmodium falciparum. The data set is described as follows: Antimalarial activity against […] by [3H]hypoxanthine uptake. In kind it is functional, organism-based.
Data set [4] is described as follows: Inhibition of Plasmodium falciparum KAS3 expressed in Escherichia coli assessed as transfer of [1-14C]acetyl-CoA to [1-14C]acetyl-ACP. An outline of the steps: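 Recombinant 6xHIS-tagged P. falciparum KASIII and 6xHIS-ACP expressed in E. coli and purified. Radiometric filter assay of [1-14C]-acetyl-CoA transfer to ACP, 25 min at 37 °C, quenched with 10% TCA. Product captured on P81 cellulose filters, washed with TCA and counted by scintillation. […] IC50 by variable-slope nonlinear regression, curves accepted at R2 >0.80.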

The test system of data set [5] is Plasmodium falciparum. The data set can be described thus: Antimalarial activity against Plasmodium falciparum TM91C235 by [3H]hypoxanthine uptake. In kind it is functional, organism-based.
Data set [6] deals with Plasmodium falciparum. The data set can be described thus: Antimalarial activity against […] by [3H]hypoxanthine uptake. In kind it is functional, organism-based.

One may read the IC50 as the concentration at which inhibition is half-maximal. Take `Cc1cc(O)c(O)c(S(=O)(=O)c2ccc(N)cc2)c1`: the 50% inhibitory concentration (IC50) in data set [1] turned out to be 27.6 µM; in the data set on Plasmodium falciparum [3] it was 23.6 µM; in data set [4] it was 27.2 µM; in the data set on Plasmodium falciparum [5] it was 3.4 µM; in the data set with Plasmodium falciparum [6] it was 19.7 µM. The selectivity ratio in data set [2] worked out at 1.2.
On to `Cc1ccc(S(=O)(=O)c2cc(O)ccc2O)cc1`, for which the half-inhibitory concentration (IC50) in data set [1] was above 1890 µM; in the data set with Plasmodium falciparum [3] it was 64.3 µM; in data set [4], 193 µM; with Plasmodium falciparum [5], 60.5 µM; in the data set with Plasmodium falciparum [6] it was 37.8 µM. Besides, the selectivity ratio in data set [2] was above 29.6.
`O=S(=O)(c1ccc(O)cc1)c1cc(Cl)ccc1O`: the IC50 was found to be 107 µM in data set [1]; 45.7 µM in the data set with Plasmodium falciparum [3]; 115 µM in data set [4]; 80.8 µM with Plasmodium falciparum [5]; 38.6 µM in the data set on Plasmodium falciparum [6]. For the same compound, the selectivity ratio in data set [2] is 2.3.
For `CC(C)(C)S(=O)(=O)CC(=O)c1ccc(Cl)cc1Cl`, the half-inhibitory concentration (IC50) in data set [1] is above 1620 µM; with Plasmodium falciparum [3] it was 84.1 µM; in data set [4] it was 62.9 µM; in the data set on Plasmodium falciparum [5], above 204 µM; in the data set with Plasmodium falciparum [6], 45.3 µM. In data set [2], the selectivity ratio is above 19.3.
For `O=S(=O)(c1cccc(S(=O)(=O)c2cc(O)ccc2O)c1)c1cc(O)ccc1O`, the half-inhibitory concentration (IC50) in data set [1] is above 1180 µM; with Plasmodium falciparum [3], 7.1 µM; in data set [4] it was 38.2 µM; in the data set with Plasmodium falciparum [5], 4.5 µM; in the data set on Plasmodium falciparum [6], 26 µM. The selectivity ratio in data set [2] is above 169.
With `CC(C)c1ccc(S(=O)(=O)c2ccc(C(C)C)cc2)cc1`, the IC50 in data set [1] was 7.3 µM; with Plasmodium falciparum [3] it was 23.5 µM; in data set [4], 22.5 µM; in the data set on Plasmodium falciparum [5] it was 32.7 µM; with Plasmodium falciparum [6], 18.5 µM. Besides, the selectivity ratio in data set [2] was found to be 0.3.
With `CC(=O)Nc1ccc(S(=O)(=O)c2ccc(NC(=O)c3ccccc3O)cc2)cc1`, the IC50 in data set [1] is above 1620 µM; in the data set on Plasmodium falciparum [3] it was 20.7 µM; in data set [4], 48.1 µM; with Plasmodium falciparum [5], 31.7 µM; in the data set on Plasmodium falciparum [6], 29.2 µM. Further, the selectivity ratio in data set [2] was above 77.
In the case of `Nc1nc(O)c2cc(S(=O)(=O)c3ccc4ccccc4c3)ccc2n1`, the half-inhibitory concentration (IC50) in data set [1] was above 2850 µM; in the data set on Plasmodium falciparum [3] it was 1.2 µM; in data set [4] it was 18.3 µM; with Plasmodium falciparum [5], 1.4 µM; in the data set on Plasmodium falciparum [6], 0.43 µM. In data set [2], the selectivity ratio is above 2850.
